Only some compounds are listed: those with a hit (about 3.5% of all), similar ones and a draw of the others.
MrgX1 PAM: human MrgX1 positive allosteric modulation, primary screen. Q96LB2. MrgX1-HEK293, Fluo-4 calcium flux, FDSS; stronger effect = higher value. B-score at 10 µM. 310,000 tested, 0.63% active;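 active = plate-corrected calcium response at least 3 library SD above typical, normal starting fluorescence, not activating the receptor alone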;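 note: compound read alongside a low EC10 to EC30 dose of BAM8-22 agonist; peak minus trough fluorescence over baseline measured at the second addition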
Target sequence (Q96LB2 whole entry, looked up): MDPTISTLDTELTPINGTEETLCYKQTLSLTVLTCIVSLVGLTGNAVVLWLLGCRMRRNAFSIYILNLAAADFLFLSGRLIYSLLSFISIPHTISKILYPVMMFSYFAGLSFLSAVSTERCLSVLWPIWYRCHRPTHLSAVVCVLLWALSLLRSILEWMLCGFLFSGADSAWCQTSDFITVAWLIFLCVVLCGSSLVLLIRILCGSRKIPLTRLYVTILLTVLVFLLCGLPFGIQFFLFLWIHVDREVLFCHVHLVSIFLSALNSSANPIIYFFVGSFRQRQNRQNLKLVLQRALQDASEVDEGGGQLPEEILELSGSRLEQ
MrgX1 antag: human MrgX1 receptor antagonism, primary screen; Q96LB2; MRGX1-HEK293 calcium flux, Fluo-4, BAM8-22 antagonism; stronger effect = lower value; B-score at 10 µM; 310,000 tested, 1.3% active; AID 588676;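 active = calcium-response B-score plate-corrected more than 3 library SD below zero, starting fluorescence within 5 deviations, no agonist response on first addition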;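 note: peak minus trough fluorescence over baseline after final BAM8-22 challenge near maximal dose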
RGS4 act: potentiators or activators of RGS4. HEK293 M3R/inducible RGS4, carbachol calcium flux Fluo4; stronger effect = lower value. B-score at 10 µM. 310,000 tested, 0.92% active. AID 463111;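 active = B-score of the integrated calcium signal more than 4 SD below the library mean, with starting fluorescence not abnormally high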;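 note: negative B-score means reduced calcium response which marks RGS4 activation or potentiation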
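System – HEK293 FlpIn-TREx cells, stable M3R, doxycycline-inducible RGS4 · Reagent – ECmax carbachol challenge · Times – compound preincubation 20 min at room temperature before agonist · Technique – Fluo4 fluorescence kinetic imaging of calcium · Measure – B score of integrated Fluo4 ratio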
MrgX1 agonist: agonists of human MrgX1 receptor. Q96LB2. B-score at 10 µM. 310,000 tested, 0.44% active. MrgX1-HEK293 cells, Fluo-4 calcium fluorescence, agonist mode; stronger effect = higher value. AID 588627;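 active = calcium response B-score plate-corrected fluorescence ratio at least 3 library SD, with starting fluorescence B-score inside 5 SD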
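Material: MrgX1-expressing HEK293 cells / Dosing: compound as first of three additions / Incubation: overnight seeding, then 1 h dark dye loading / Signal: Fluo-4 NW calcium fluorescence / Evaluation: B-scored fluorescence response ratio / Benchmarks: positive and negative control wells on each plate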
RGS4 inh: human RGS4 inhibition; AID 463165; 310,000 tested, 0.45% active; B-score at 10 µM; HEK293 M3R/RGS4 inducible, Fluo-4 calcium flux; stronger effect = higher value; triggered by carbachol at its EC20;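 active = B-score, a plate-corrected calcium signal, over three deviations above library mean, with baseline fluorescence within five deviations of library mean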;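 note: RGS4 expression induced by doxycycline in cells with stable M3 receptor; B-score is computed from the integrated fluorescence ratio over baseline after carbachol; higher B-score means a larger calcium signal and so more RGS4 inhibition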
Target sequence (P49798 whole entry, looked up): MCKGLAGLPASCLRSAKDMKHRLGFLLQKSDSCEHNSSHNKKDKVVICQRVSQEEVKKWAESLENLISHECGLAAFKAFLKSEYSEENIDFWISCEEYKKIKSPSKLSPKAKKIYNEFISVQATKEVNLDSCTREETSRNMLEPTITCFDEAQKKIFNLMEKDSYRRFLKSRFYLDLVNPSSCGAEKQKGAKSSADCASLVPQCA
MrgX1 ant reconf: reconfirmed antagonist of human MrgX1 receptor signaling; 2,300 tested, 19% active; remaining BAM8-22 calcium response % of control (stronger effect = lower value), % at 10 µM; shares compounds with MrgX1 antag; MrgX1-HEK293, BAM8-22 calcium flux, Fluo-4; stronger effect = lower value; AID 602420;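 active = remaining agonist calcium response no higher than 100% minus 3 SD of agonist-only control wells, with starting fluorescence near control levels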;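 note: agonist BAM8-22 given at a near maximal EC90 to ECmax level; peak minus minimum fluorescence divided by baseline after agonist addition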
HEK293 Ca flux: MrgX1 antagonist counter-screen hit in parental HEK293 cells | 4,000 tested, 2% active | Fluo-4 calcium fluorescence, FDSS | shares compounds with MrgX1 antag | fluorescence ratio F(max-min)/F0 at 10 µM;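 active = duplicate-averaged calcium fluorescence ratio at least three times the standard deviation of buffer wells, a nonspecific response in parental cells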
HEK293 Ca counter: activity in parental HEK293 cells without MrgX1 | shares compounds with MrgX1 antag | parental HEK293 calcium flux, Fluo-4 fluorescence ratio; stronger effect = higher value | fluorescence ratio F(max-min)/F0 at 10 µM | 4,000 tested, 0.4% active;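 active = calcium fluorescence ratio, averaged over duplicates, at least 3 SD of the buffer-well ratio, meaning a nonspecific response in receptor-free cells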;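 note: untransfected parental HEK293 lacking MrgX1 used as counterscreen for MrgX1 allosteric activators; fluorescence change taken during the second addition on a kinetic imager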
HEK293 Ca cntr2: counter-screen for MrgX1 activators: effect in parental HEK293 cells. shares compounds with MrgX1 antag. 4,000 tested, 8.7% active. AID 624115. Fluo-4 calcium fluorescence (FDSS); stronger effect = higher value. fluorescence ratio F(max-min)/F0 at 10 µM;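 active = calcium fluorescence ratio at least three times the spread of buffer wells, meaning a non-specific response in parental cells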
Active calls of the source: *; i = inactive; . = no result given.

SMILES | MrgX1 PAM | MrgX1 antag | RGS4 act | MrgX1 agonist | RGS4 inh | MrgX1 ant reconf | HEK293 Ca flux | HEK293 Ca counter | HEK293 Ca cntr2
Cc1ccc(C(=O)N/C(=C/c2cccnc2)C(=O)NCc2ccco2)cc1 | i | i | i | i | i | . | . | . | .
COc1ccc(CCN2CCCn3c2nc2c3c(=O)n(CC(C)C)c(=O)n2C)cc1OC | i | -6.09* | i | i | i | 68.0%* | i | i | i
COc1ccccc1Nc1ncccc1C(=O)O | i | -8.53* | i | i | i | 77.1%* | i | i | i
CC1CN(c2cc(-c3ccccc3)c3ccccc3n2)CC(C)O1 (stereo unspecified) | i | i | i | i | i | . | . | . | .
O=C(NN1C(=O)/C(=C/c2ccc(O)c([N+](=O)[O-])c2)SC1=S)c1ccccc1Cl | i | i | i | i | i | . | . | . | .
CC(C)Nc1ncnc2c1cnn2-c1ccccc1 | i | -4.87* | i | i | i | i | i | i | i
Cn1c(CN2CCCCC2)nc2cc(NC(=O)c3ccc(Cl)cc3)ccc21 | i | i | i | i | i | . | . | . | .
CCOC(=O)c1nnc(-c2ccccc2)nc1N1CCSCC1 | i | -5.58* | i | i | i | i | i | i | i
CC(=O)Oc1ccc2nc(-c3ccc(Br)o3)oc(=O)c2c1 | i | i | i | i | i | . | . | . | .
COc1ccc(CCN2CCCn3c2nc2c3c(=O)n(Cc3ccccc3F)c(=O)n2C)cc1OC | i | i | i | i | i | . | . | . | .
O=c1cc(CSc2ccc(Cl)cc2)nc(N2CCCCC2)[nH]1 | i | -7.11* | i | i | i | i | i | i | i
CCOC(=O)N1CCN(C(=O)c2ccc3c(=O)n(Cc4ccc(Cl)cc4)c(=S)[nH]c3c2)CC1 | i | i | i | i | i | . | . | . | .
O=[N+]([O-])c1cc([N+](=O)[O-])c(Oc2c(F)cc(F)cc2F)cc1NN1CCCCC1 | i | i | i | i | i | . | . | . | .
C/C=C/c1ccc(OCC(=O)N(C)CC(=O)Nc2ccc(F)cc2)c(OC)c1 | i | i | i | i | i | . | . | . | .
COc1ccccc1-c1c(NC(=O)c2ccco2)n(C)c2ccccc2c1=O | i | i | i | i | i | . | . | . | .
O=C(NCc1ccccc1Cl)C1CCN(S(=O)(=O)c2cccs2)CC1 | i | i | i | i | i | . | . | . | .
Cc1nn(C)cc1C(C(=O)NC1CCCCC1)N(Cc1ccccc1Cl)C(=O)c1cnccn1 (stereo unspecified) | i | i | i | i | i | . | . | . | .
C=CCn1c(C)nnc1SCC(=O)Nc1oc(C)c2c(C)n[nH]c(=O)c12 | i | -5.26* | i | i | i | i | i | i | i
Cc1cccc(NC(=O)c2oc3ccc(S(=O)(=O)N4CCOCC4)cc3c2C)c1C | i | -4.76* | i | i | i | i | i | i | i
COc1ccc(OC)c(C(Nc2ccccc2)P(=O)(OC(C)C)OC(C)C)c1 (stereo unspecified) | i | i | i | i | i | . | . | . | .
N=c1n(Cc2ccccc2)c2ccccc2n1CC(O)c1ccccc1 (stereo unspecified) | i | -5.58* | i | i | i | i | i | i | i
CS(=O)(=O)N(CCc1ccccc1)CC(=O)NCC1CCCO1 (stereo unspecified) | i | -6.73* | i | i | i | i | i | i | i
COc1ccc(N2C(=O)CSC2c2ccccc2)cc1 (stereo unspecified) | i | i | i | i | i | . | . | . | .
CCOc1ccc(NC(=O)Nc2nc(SCC)ns2)cc1 | i | -6.31* | i | i | i | 78.2%* | i | i | i
CN(C(=O)CSc1nnc(COc2ccccc2F)n1N)C1CCS(=O)(=O)C1 (stereo unspecified) | i | i | i | i | i | . | . | . | .
SMILES | MrgX1 PAM | MrgX1 antag | RGS4 act | MrgX1 agonist | RGS4 inh | MrgX1 ant reconf | HEK293 Ca flux | HEK293 Ca counter | HEK293 Ca cntr2
CN=c1nc(-c2ccccc2)n(-c2ccccc2)s1 | i | -4.89* | . | i | . | i | i | i | i
c1ccc(CSc2nnc(-c3cccs3)n2Cc2ccco2)cc1 | i | -5.75* | i | i | i | 82.7%* | i | i | i
Cc1cc(C)cc(N(CCC#N)C(=O)CSc2n[nH]c(N)n2)c1 | i | i | i | i | i | . | . | . | .
CCn1c(=O)c2c(nc3n2CCCN3CCc2ccc(OC)c(OC)c2)n(C)c1=O | i | i | i | i | i | . | . | . | .
CCOCCCNC(=S)N1CCN(c2nc(-c3ccc(F)cc3)cs2)CC1 | i | -6.42* | i | i | i | 71.3%* | i | i | i
Cn1c(SCc2ccc(C#N)cc2)nnc1-c1cccc(Cl)c1 | i | -4.7* | i | i | i | i | i | i | i
CC(C)Cc1ccc(C(C)C(=O)Nc2nccs2)cc1 (stereo unspecified) | i | -4.69* | i | i | i | 72.0%* | i | i | i
O=C(O)CNC(=O)C(CS)Cc1ccccc1 (stereo unspecified) | i | -8.61* | . | i | . | i | i | i | i
CC1CN(C(=O)CS(=O)(=O)Cc2ccc(Cl)cc2)CC(C)O1 (stereo unspecified) | i | -4.78* | i | i | i | i | i | i | i
Cc1ccc(-c2nc3cccnc3o2)cc1NC(=O)COc1ccc(C(C)(C)C)cc1 | i | -12.2* | -8.21* | i | i | 82.8%* | i | i | i
COCC(=O)Nc1cc(C)cn(Cc2ccc(F)cc2)c1=O | i | i | i | i | i | . | . | . | .
O=C(NC(=S)Nc1ccccc1N1CCOCC1)c1ccccc1F | i | i | i | i | i | . | . | . | .
COc1ccccc1NC(=O)Cn1c(CCC(=O)O)ccc1-c1ccc(C)cc1 | i | i | i | i | i | . | . | . | .
CC(C)c1nnc(NC(=O)C2CCCN2C(=O)Nc2ccc(F)cc2)s1 (stereo unspecified) | i | i | i | i | i | . | . | . | .
O=C(NCC1CC1(Cl)Cl)Nc1ccc(Cl)c(Cl)c1 (stereo unspecified) | i | -5.51* | i | i | i | i | i | i | i
Cc1ccc(NC(=S)Nc2ccc(Br)cc2)cc1 | i | -5.76* | i | i | i | 59.1%* | i | i | i
CCCCn1c(SCC(=O)NCc2ccco2)nc2ccccc2c1=O | i | i | i | i | i | . | . | . | .
